Each block holds one compound with its values, some of them ahead of it.
What was measured:
[1] = (§1) % stability in human plasma after 10 minutes.; format: ADME, organism-based; settings: plasma, read-out: Stability
In short: (§2)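 Pooled heparinized plasma from 4 volunteers was incubated at 37 °C with test compound at a final concentration of 30 ug/mL, with DMSO-only controls. The reaction was stopped with 2 M citric acid at 10 and 60 min, with a zero-time sample. Supernatants were analysed by reversed-phase HPLC at 240 nm against an internal standard, in duplicate, and reported as % compound remaining.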

[2] = % stability in krebs buffer after 60 minutes.; format: physicochemical; settings: for remaining at 1 h: Krebs buffer, read-out: Stability; for Stability: buffer, 1 h
In short: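 Test compound, at a final concentration of 30 ug/mL, was spiked into Krebs buffer at 37 °C for 60 min, then quenched with 2 M citric acid. Supernatant was analysed by reversed-phase HPLC with UV detection at 240 nm and an internal standard, in duplicate. The read-out was % compound remaining.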

[3] = (§3) % stability in human plasma after 60 minutes.; format: ADME, organism-based; settings: plasma, read-out: Stability; in short: as §2
[4] = system: Rattus norvegicus; experiment: Inhibition of rat ear edema as percentage change in mean weight (47.21+/-1.28 mg) from control group of 55.67+/-1.22 mg at 25.00 ug dose
[5] = system: Rattus norvegicus; experiment: Inhibition of rat ear edema as percentage change in mean weight (43.03+/-1.19 mg) from control group of 55.67+/-1.22 mg at 100.00 ug dose
[6] = target: T1, Glucocorticoid receptor (Homo sapiens, UniProt P04150); experiment: Affinity for human glucocorticoid receptor
T1 sequence (P04150 whole entry): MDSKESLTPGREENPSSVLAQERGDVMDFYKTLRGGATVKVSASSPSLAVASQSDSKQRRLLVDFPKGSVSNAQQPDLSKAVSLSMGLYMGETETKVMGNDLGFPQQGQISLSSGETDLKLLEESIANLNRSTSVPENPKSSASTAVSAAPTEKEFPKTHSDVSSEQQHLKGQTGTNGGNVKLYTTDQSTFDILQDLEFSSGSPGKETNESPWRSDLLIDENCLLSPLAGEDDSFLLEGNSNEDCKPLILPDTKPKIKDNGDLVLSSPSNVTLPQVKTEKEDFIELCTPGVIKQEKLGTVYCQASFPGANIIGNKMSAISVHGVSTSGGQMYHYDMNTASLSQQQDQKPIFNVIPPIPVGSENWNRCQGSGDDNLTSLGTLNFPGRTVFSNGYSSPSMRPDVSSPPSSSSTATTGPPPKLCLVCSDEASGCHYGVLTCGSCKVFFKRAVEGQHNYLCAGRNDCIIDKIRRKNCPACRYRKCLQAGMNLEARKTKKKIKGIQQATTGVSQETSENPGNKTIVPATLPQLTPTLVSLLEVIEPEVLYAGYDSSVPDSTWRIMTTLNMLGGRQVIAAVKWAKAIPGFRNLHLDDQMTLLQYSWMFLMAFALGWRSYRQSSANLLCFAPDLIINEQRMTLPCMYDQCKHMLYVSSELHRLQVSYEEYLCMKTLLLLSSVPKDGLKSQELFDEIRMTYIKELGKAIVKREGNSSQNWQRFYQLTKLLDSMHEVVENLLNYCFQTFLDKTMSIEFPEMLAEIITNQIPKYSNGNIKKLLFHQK

[7] = system: Rattus norvegicus; experiment: Inhibition of rat ear edema as percentage change in mean weight (47.85+/-1.09 mg) from control group of 55.67+/-1.22 mg at 6.25 ug dose
[8] = system: Rattus norvegicus; experiment: Inhibition of rat ear edema as percentage change in mean weight (58.02+/-1.46 mg) from control group of 55.67+/-1.22 mg at 1.56 ug dose
[9] = organism: Homo sapiens; experiment: as §1; format: ADME, organism-based; settings: 10 min; in short: as §2
[10] = organism: Homo sapiens; experiment: as §3; format: ADME, organism-based; settings: 1 h; in short: as §2
[11] = system: Rattus norvegicus; experiment: Inhibition of rat ear edema as percentage change in mean weight (47.21+/-1.49 mg) from control group of 72.25+/-2.24 mg at 0.25 ug dose; format: functional
[12] = system: Rattus norvegicus; experiment: Inhibition of rat ear edema as percentage change in mean weight (44.71+/-1.53 mg) from control group of 72.25+/-2.24 mg at 1.00 ug dose; format: functional
[13] = system: Rattus norvegicus; experiment: Inhibition of rat ear edema as percentage change in mean weight (64.86+/-2.70 mg) from control group of 72.25+/-2.24 mg at 0.06 microg dose; format: functional
[14] = system: Rattus norvegicus; experiment: Inhibition of rat ear edema as percentage change in mean weight (39.79+/-0.99 mg) from control group of 55.67+/-1.22 mg at 1.00 ug dose; format: functional
[15] = system: Rattus norvegicus; experiment: Inhibition of rat ear edema as percentage change in mean weight (44.39+/-2.26 mg) from control group of 72.25+/-2.24 mg at 4.00 ug dose; format: functional
[16] = system: Rattus norvegicus; experiment: Inhibition of rat ear edema as percentage change in mean weight (40.57+/-1.10 mg) from control group of 55.67+/-1.22 mg at 4.00 ug dose; format: functional
[17] = system: Rattus norvegicus; experiment: Inhibition of rat ear edema as percentage change in mean weight (45.29+/-1.16 mg) from control group of 55.67+/-1.22 mg at 0.25 ug dose; format: functional
[18] = system: Rattus norvegicus; experiment: Inhibition of rat ear edema as percentage change in mean weight (49.76+/-2.12 mg) from control group of 72.25+/-2.24 mg at 25.00 ug dose; format: functional
[19] = system: Rattus norvegicus; experiment: Inhibition of rat ear edema as percentage change in mean weight (46.46+/-2.86 mg) from control group of 72.25+/-2.24 mg at 100 ug dose; format: functional
[20] = system: Rattus norvegicus; experiment: Inhibition of rat ear edema as percentage change in mean weight (54.84 +/- 2.18 mg) from control group of 72.25+/-2.24 mg at 10.00 ug dose; format: functional
[21] = system: Rattus norvegicus; experiment: Inhibition of rat ear edema as percentage change in mean weight (71.65+/-2.81 mg) from control group of 72.25+/-2.24 mg at a 1.56 ug dose; format: functional
[22] = half life in human plasma.; format: ADME, organism-based
In short: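 Pooled heparinised plasma from 4 volunteers, stored at −20 °C; compound spiked to final 30 ug/mL at 37 °C. Half-life taken from additional time points in this incubation; reaction stopped with 2 M citric acid, samples frozen overnight and centrifuged. Supernatant analysed by reverse-phase HPLC with UV at 240 nm, internal standard dexamethasone or hydrocortisone; duplicates.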

[23] = system: Rattus norvegicus; experiment: Inhibition of rat ear edema as percentage change in mean weight (55.94 +/- 3.31 mg) from control group of 72.25+/-2.24 mg at 6.25 ug dose; format: functional
[24] = target: T2, Glucocorticoid receptor (Rattus norvegicus) (UniProt P06536); experiment: Percentage reduction in thymus weight (248.99+/-23.19 mg) at 50 ug dose; format: functional
T2 sequence (whole entry): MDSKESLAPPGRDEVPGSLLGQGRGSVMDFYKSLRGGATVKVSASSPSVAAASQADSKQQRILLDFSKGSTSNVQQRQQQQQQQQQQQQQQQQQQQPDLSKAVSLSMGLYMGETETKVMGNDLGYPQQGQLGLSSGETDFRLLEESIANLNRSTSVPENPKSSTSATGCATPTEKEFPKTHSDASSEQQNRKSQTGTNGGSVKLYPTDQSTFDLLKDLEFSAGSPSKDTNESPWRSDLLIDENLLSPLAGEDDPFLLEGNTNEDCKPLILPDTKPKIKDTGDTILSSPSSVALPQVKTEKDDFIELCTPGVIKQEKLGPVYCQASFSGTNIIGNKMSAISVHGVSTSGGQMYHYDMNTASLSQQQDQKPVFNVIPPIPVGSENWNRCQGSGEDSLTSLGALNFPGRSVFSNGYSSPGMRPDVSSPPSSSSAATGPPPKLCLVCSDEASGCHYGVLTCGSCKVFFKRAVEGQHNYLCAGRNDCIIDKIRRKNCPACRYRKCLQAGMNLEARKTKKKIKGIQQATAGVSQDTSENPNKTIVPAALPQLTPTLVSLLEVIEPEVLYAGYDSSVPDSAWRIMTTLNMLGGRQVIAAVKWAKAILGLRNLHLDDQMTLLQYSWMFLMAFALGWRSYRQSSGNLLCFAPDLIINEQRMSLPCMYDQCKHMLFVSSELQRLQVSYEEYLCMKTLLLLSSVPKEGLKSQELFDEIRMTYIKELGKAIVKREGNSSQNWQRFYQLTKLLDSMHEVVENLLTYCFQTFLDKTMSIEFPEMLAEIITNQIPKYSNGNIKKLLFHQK

remaining at 10 min [1]: 0%
remaining at 1 h [2]: 77%
remaining at 1 h [3]: 0%
SMILES: CCC[C@@H]1O[C@@H]2CC3C4C[C@H](F)C5=CC(=O)C=C[C@]5(C)[C@@]4(F)[C@@H](O)C[C@]3(C)[C@]2(SC2CCOC2=O)O1 (stereo partly drawn)

SMILES: CC1(C)O[C@@H]2CC3C4C[C@H](F)C5=CC(=O)C=C[C@]5(C)[C@@]4(F)[C@@H](O)C[C@]3(C)[C@]2(S[C@@H]2CCOC2=O)O1 (stereo partly drawn)
Decrease [4]: 15.2%
remaining at 10 min [1]: 45%
Decrease [5]: 22.7%
remaining at 1 h [2]: 90%
IC50 [6]: 1.4 nM
remaining at 1 h [3]: 15%
Decrease [7]: 14%
Decrease [8]: 0%

remaining at 10 min [1]: 100%
remaining at 1 h [2]: 100%
remaining at 1 h [3]: 99%
SMILES: CC1(C)O[C@@H]2CC3C4C[C@H](F)C5=CC(=O)C=C[C@]5(C)[C@@]4(F)[C@@H](O)C[C@]3(C)[C@]2(CC2CCOC2=O)O1 (single isomer, unassigned; isomer B)

SMILES: CCC[C@@H]1O[C@@H]2CC3C4C[C@H](F)C5=CC(=O)CC[C@]5(C)[C@@]4(F)[C@@H](O)C[C@]3(C)[C@]2(S[C@H]2CCOC2=O)O1 (stereo partly drawn)
remaining at 10 min [1]: 0%
remaining at 1 h [2]: 82%
remaining at 1 h [3]: 0%

remaining at 10 min [1]: 20%
remaining at 1 h [2]: 89%
remaining at 1 h [3]: 0%
SMILES: CC1(C)O[C@@H]2CC3C4C[C@H](F)C5=CC(=O)CC[C@]5(C)[C@@]4(F)[C@@H](O)C[C@]3(C)[C@]2(SC2CCOC2=O)O1 (stereo partly drawn)

remaining at 10 min [1]: 19%
remaining at 1 h [2]: 100%
remaining at 1 h [3]: 7%
SMILES: CCC[C@@H]1O[C@@H]2CC3C4C[C@H](F)C5=CC(=O)C=C[C@]5(C)[C@@]4(F)[C@@H](O)C[C@]3(C)[C@]2(S[C@@H]2CCOC2=O)O1 (stereo partly drawn)

Stability [9]: 53%
Stability [2]: 97%
Stability [10]: 13%
SMILES: CC1=C(SC2CCOC2=O)[C@@]2(C)C[C@H](O)[C@@]3(F)C(CCC4=CC(=O)C=C[C@@]43C)C2C1 (single isomer, unassigned; isomer A)

IC50 [6]: 400 nM
SMILES: CCC[C@@H]1O[C@@H]2CC3C4C[C@H](F)C5=CC(=O)CC[C@]5(C)[C@@]4(F)[C@@H](O)C[C@]3(C)[C@]2(SC(CCO)C(=O)O)O1 (stereo partly drawn)

Stability [9]: 28%
Stability [2]: 99%
Stability [10]: 19%
SMILES: CCC[C@@H]1O[C@@H]2CC3C4C[C@H](F)C5=CC(=O)CC[C@]5(C)[C@@]4(F)[C@@H](O)C[C@]3(C)[C@]2(SC2COC(=O)C2)O1 (single isomer, unassigned; isomer A)

SMILES: CCC(=O)O[C@]1(C(=O)SCF)[C@H](C)C[C@H]2[C@@H]3C[C@H](F)C4=CC(=O)C=C[C@]4(C)[C@@]3(F)[C@@H](O)C[C@@]21C [FLUTICASONE PROPIONATE]
Decrease [11]: 34.7%
Decrease [12]: 38.1%
Decrease [13]: 10.23%
Decrease [14]: 28.5%
Decrease [15]: 38.6%
Decrease [16]: 27.1%
Decrease [17]: 18.6%

SMILES: CCC[C@@H]1O[C@@H]2CC3C4C[C@H](F)C5=CC(=O)CC[C@]5(C)[C@@]4(F)[C@@H](O)C[C@]3(C)[C@]2(S[C@@H]2CCOC2=O)O1 (stereo partly drawn)
remaining at 10 min [1]: 19%
Decrease [18]: 31.1%
remaining at 1 h [2]: 91%
Decrease [19]: 35.7%
Decrease [20]: 24.1%
IC50 [6]: 6.4 nM
Decrease [21]: 0.83%
remaining at 1 h [3]: 0%
half-life [22]: 5 min
Decrease [23]: 22.6%

Stability [9]: 56%
remaining at 1 h [2]: 100%
Stability [10]: 0%
SMILES: CCC[C@@H]1O[C@@H]2CC3C4C[C@H](F)C5=CC(=O)CC[C@]5(C)[C@@]4(F)[C@@H](O)C[C@]3(C)[C@]2(SC2COC(=O)C2)O1 (single isomer, unassigned; isomer B)

IC50 [6]: 289 nM
SMILES: CC1(C)O[C@@H]2CC3C4C[C@H](F)C5=CC(=O)C=C[C@]5(C)[C@@]4(F)[C@@H](O)C[C@]3(C)[C@]2(SC(CCO)C(=O)O)O1 (stereo partly drawn)

remaining at 10 min [1]: 100%
remaining at 1 h [2]: 100%
remaining at 1 h [3]: 100%
half-life [22]: > 240 min
SMILES: CCC[C@@H]1O[C@@H]2CC3C4C[C@H](F)C5=CC(=O)CC[C@]5(C)[C@@]4(F)[C@@H](O)C[C@]3(C)[C@]2(SCC2CCOC2=O)O1 (stereo partly drawn)

Stability [10]: 100%
SMILES: CC1(C)O[C@@H]2CC3C4C[C@H](F)C5=CC(=O)C=C[C@]5(C)[C@@]4(F)[C@@H](O)C[C@]3(C)[C@]2(CC2CCOC2=O)O1 (single isomer, unassigned; isomer A)

remaining at 10 min [1]: 28%
remaining at 1 h [2]: 92%
remaining at 1 h [3]: 0%
SMILES: CC1(C)O[C@@H]2CC3C4C[C@H](F)C5=CC(=O)CC[C@]5(C)[C@@]4(F)[C@@H](O)C[C@]3(C)[C@]2(S[C@@H]2CCOC2=O)O1 (stereo partly drawn)

Reduction [24]: 48%
SMILES: CCCC1O[C@@H]2C[C@H]3[C@@H]4CCC5=CC(=O)C=C[C@]5(C)[C@H]4[C@@H](O)C[C@]3(C)[C@]2(C(=O)CO)O1 (stereo partly drawn)

Stability [9]: 17%
remaining at 1 h [2]: 98%
remaining at 1 h [3]: 8%
SMILES: CC1=C(SC2CCOC2=O)[C@@]2(C)C[C@H](O)[C@@]3(F)C(CCC4=CC(=O)C=C[C@@]43C)C2C1 (single isomer, unassigned; isomer B)
